In PubChem BioAssay AID504623 (Broad Institute, 2011):
Records with an inconclusive call do not appear. Active and inactive are the calls of the source.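 How the source made its calls: active means mean replicate inhibition of at least 25% with at least 60% of replicates reaching that level; inconclusive means only one of the two criteria is met; inactive means neither criterion met.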

Test system: SUM159 tumorsphere formation, imaging count, 8-9 days
Assay: blockade of breast tumor sphere growth – imaging, SUM159 cells, single point, dry powder, orthogonal assay for breast cancer stem cell project, late-stage follow-up (AID 504623)
Conditions: at 25 µM; stronger effect = higher value
Outline: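 Material: SUM159 cells forming tumorspheres in methylcellulose suspension; Quantity: 1000 cells/well; Buffer or medium: medium plus 0.5% methylcellulose; Compound: single dose, 200 nL pinned compound; Incubation: Sphere formation over 8 days at 37 °C, 5% CO2; Technique: Brightfield imaging at 2x, 9 sites/well; Format: Ultra-low-attachment multiwell plate.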

SMILES | inhibition
Cc1csc(NC(=O)c2ccc(COc3ccccc3)o2)n1 | 21.4% (inactive)
COc1cccc(OCc2ccc(C(=O)Nc3nc(C)cs3)o2)c1 | -6.02% (inactive)
Cc1csc(NC(=O)c2ccc(COc3cccc(OC(F)(F)F)c3)o2)n1 | 22.2% (inactive)
Cc1csc(NC(=O)c2ccc(COc3ccccc3F)o2)n1 | 4.83% (inactive)
O=C(COc1ccc(Cl)cc1Cl)N/N=C/c1ccc[nH]1 | -22.3% (inactive)
CC(C)(C)c1ccc(C2CC2C(=O)N/N=C/c2ccc[nH]2)cc1 (centres undefined) | 62.8%
Cc1csc(NC(=O)c2ccc(COc3cccc(C#N)c3)o2)n1 | 44.2%
Cc1cc(Cl)ccc1OCC(=O)N/N=C/c1ccc[nH]1 | 3.98% (inactive)
O=C(/C=C/c1ccc(-c2ccccc2)cc1)NC1=NCCS1 | 4.08% (inactive)
CC(C)c1ccc(/C=C/C(=O)Nc2ccccc2)cc1 | 62.4%
CC(C)(C)c1ccc2c(c1)OC(C(=O)N/N=C/c1ccc[nH]1)CO2 (centres undefined) | 34.1%
O=C(COc1c(Cl)cc(Cl)cc1Cl)N/N=C/c1ccc[nH]1 | -7.47% (inactive)
Cc1csc(NC(=O)c2ccc(COc3cccc(Cl)c3)o2)n1 | 19.5% (inactive)
CC(C)c1ccc(/C=C/C(=O)NC2=NCCS2)cc1 | 10.4% (inactive)
